The source made the active and inactive calls. The calls are words filed in the database; no cut-off is given here.
Experiments:
[1] = tested on: Rattus norvegicus; test: Anxiolytic like activity in water-deprived Sprague-Dawley rat assessed as increase in water drinking time during punished period at 3 mg/kg, po administered 30 mins prior to testing by Vogel conflict test relative to control; assay type: functional, organism-based
Summary of the method: (§1)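 Water-deprived male Sprague-Dawley rats (n = 6–8) drank during unpunished and punished periods, with licking suppressed by mild shock in punished periods. Compounds were given 30 min before testing. Analysis was ANOVA with Dunnett's test.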

[2] = AUC in femoral artery/vein cannulated Sprague-Dawley rat at 10 mg/kg, ip administered […] as single dose by LC-MS/MS analysis; assay type: ADME, organism-based; settings: in vivo
Summary of the method: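 Male Sprague-Dawley rats (n = 3 per time point) were dosed 1 mg/kg i.v. or 10 mg/kg i.p. Plasma concentrations were measured at set time points. Clearance, Vdss and T½ came from the i.v. arm, and AUC, Cmax and Tmax from the i.p. arm.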

[3] = target: T1, GABA-A receptor; alpha-1/beta-3/gamma-2 (Homo sapiens, UniProt P14867+P18507+P28472); test: Binding affinity to human GABAA alpha1beta3gamma2 receptor expressed in HEK293 cells assessed as GABA-induced membrane potential change preincubated for 3 mins followed by addition of GABA measured after 3 mins by FLIPR assay; assay type: cell-based
T1 sequence (P14867 whole entry): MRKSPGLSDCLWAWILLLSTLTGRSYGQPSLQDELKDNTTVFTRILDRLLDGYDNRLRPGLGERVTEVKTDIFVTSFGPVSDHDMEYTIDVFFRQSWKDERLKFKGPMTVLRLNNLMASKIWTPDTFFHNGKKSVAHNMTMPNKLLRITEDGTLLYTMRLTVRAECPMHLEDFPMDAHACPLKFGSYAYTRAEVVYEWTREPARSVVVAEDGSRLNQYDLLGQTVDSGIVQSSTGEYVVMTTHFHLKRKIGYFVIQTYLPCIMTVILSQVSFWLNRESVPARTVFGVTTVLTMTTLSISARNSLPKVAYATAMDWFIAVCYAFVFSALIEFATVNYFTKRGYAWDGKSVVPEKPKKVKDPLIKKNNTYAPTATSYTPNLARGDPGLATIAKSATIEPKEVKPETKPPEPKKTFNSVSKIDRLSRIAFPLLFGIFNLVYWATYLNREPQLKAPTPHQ
T1 sequence (P18507 whole entry): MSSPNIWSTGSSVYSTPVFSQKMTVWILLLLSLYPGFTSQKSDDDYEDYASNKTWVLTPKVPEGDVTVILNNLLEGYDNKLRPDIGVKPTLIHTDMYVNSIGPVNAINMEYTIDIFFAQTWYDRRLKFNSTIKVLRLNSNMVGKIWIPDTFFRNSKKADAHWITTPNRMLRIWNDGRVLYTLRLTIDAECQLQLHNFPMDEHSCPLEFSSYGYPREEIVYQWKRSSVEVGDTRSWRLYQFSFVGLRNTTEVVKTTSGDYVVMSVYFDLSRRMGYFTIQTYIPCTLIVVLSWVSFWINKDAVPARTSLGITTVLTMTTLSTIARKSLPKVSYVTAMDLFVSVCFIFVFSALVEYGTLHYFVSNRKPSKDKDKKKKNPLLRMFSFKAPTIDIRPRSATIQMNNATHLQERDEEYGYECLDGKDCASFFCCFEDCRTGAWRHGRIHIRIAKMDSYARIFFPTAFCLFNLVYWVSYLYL
T1 sequence (P28472 whole entry): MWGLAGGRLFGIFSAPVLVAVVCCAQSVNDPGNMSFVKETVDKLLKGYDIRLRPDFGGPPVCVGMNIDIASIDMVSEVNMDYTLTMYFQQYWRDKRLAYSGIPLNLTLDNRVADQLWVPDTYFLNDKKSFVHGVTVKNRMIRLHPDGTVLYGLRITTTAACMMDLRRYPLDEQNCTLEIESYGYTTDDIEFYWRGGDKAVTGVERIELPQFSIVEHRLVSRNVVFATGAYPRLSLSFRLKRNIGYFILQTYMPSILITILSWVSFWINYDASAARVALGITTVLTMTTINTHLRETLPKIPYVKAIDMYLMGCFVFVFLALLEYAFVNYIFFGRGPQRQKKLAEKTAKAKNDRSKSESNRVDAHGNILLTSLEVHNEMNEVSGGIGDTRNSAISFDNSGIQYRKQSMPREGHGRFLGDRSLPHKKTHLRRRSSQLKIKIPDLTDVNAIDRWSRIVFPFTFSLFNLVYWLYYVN
Summary of the method: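 Stably transfected HEK293T cells expressing α1β3γ2 (n = 2) or α3β3γ2 (n = 1) GABAARs. Membrane potential was read as fluorescence changes on a FLIPR Tetra, and EC50 was derived.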

[4] = Cytotoxicity against HEK293T cells assessed as viable cells measured after 18 hrs by CellTiter-Glo assay; assay type: cell-based, HEK-293T; settings: human, read-out: LD50
Summary of the method: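 HEK293T cells were exposed to compound for 18 h (n = 4). Viable cells were quantified with CellTiter-Glo, and LD50 was derived.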

[5] = target: T2, GABA-A receptor; alpha-2/beta-3/gamma-2 (Homo sapiens) (UniProt P18507+P28472+P47869); test: Modulation of recombinant GABA alpha2beta3gamma2 receptor (unknown origin) expressed in Xenopus laevis oocytes assessed as change in GABA-induced EC(3 to 6) current at 1 uM by two-electrode voltage clamp assay; assay type: cell-based
Summary of the method: (§2)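 Xenopus laevis oocytes expressing α1, α2, α3 or α5 β3γ2 GABAARs were recorded by two-electrode voltage clamp. Modulation of the GABA EC3-6 current (taken as 100%) was tested at 100 nM, 1 μM and 10 μM in the same cells. Values are mean ± SEM, n = 3–4.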

[6] = target: T2, GABA-A receptor; alpha-2/beta-3/gamma-2 (Homo sapiens); test: Modulation of recombinant GABA alpha2beta3gamma2 receptor (unknown origin) expressed in Xenopus laevis oocytes assessed as change in GABA-induced EC(3 to 6) current by two-electrode voltage clamp assay; assay type: cell-based; summary of the method: as §2
[7] = tested on: Plasma; test: Fraction unbound in rat plasma by equilibrium dialysis method; assay type: ADME, cell-free
Summary of the method: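 Fraction unbound was determined in vitro by equilibrium dialysis with rat plasma protein and rat brain.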

[8] = target: GABA-A receptor; alpha-3/beta-3/gamma-2 (Homo sapiens) (UniProt P18507+P28472+P34903); test: Modulation of recombinant GABA alpha3beta3gamma2 receptor (unknown origin) expressed in Xenopus laevis oocytes assessed as change in GABA-induced EC(3 to 6) current at 10 uM by two-electrode voltage clamp assay; assay type: cell-based; summary of the method: as §2
[9] = tested on: Rattus norvegicus; test: Anxiolytic like activity in water-deprived Sprague-Dawley rat assessed as increase in water drinking time during punished period at 10 mg/kg, po administered 30 mins prior to testing by Vogel conflict test relative to control; assay type: functional; summary of the method: as §1
[10] = target: GABA-A receptor; alpha-5/beta-3/gamma-2 (Homo sapiens) (UniProt P18507+P28472+P31644); test: Modulation of recombinant GABA alpha5beta3gamma2 receptor (unknown origin) expressed in Xenopus laevis oocytes assessed as change in GABA-induced EC(3 to 6) current at 10 uM by two-electrode voltage clamp assay; assay type: cell-based; summary of the method: as §2

Q: For `C#Cc1ccc2c(c1)C(c1ccccn1)=NCc1c(-c3cnco3)ncn1-2`, which Activity [1] is on record?
A: The Activity was “inactive”.

Q: And the AUC [2]?
A: The AUC was 16.5 µM·h.

Q: What about the EC50 [3] of the same molecule?
A: The EC50 was greater than 20 µM.

Q: And the CC50 at 18 h [4]?
A: Its CC50 at 18 h is greater than 100 µM.

Q: And the Activity [5]?
A: Its Activity is 201%.

Q: What about the Activity [6] of the same molecule?
A: The Activity was “Dose-dependent effect”.

Q: And the Fu [7]?
A: The Fu was 25.9%.

Q: And the Activity [8]?
A: Its Activity is 332%.

Q: What about the Activity [9] of the same molecule?
A: The Activity was 240%.

Q: And the Activity [10]?
A: The Activity was 246%.

Reference: ChEMBL document CHEMBL4041524, “Synthesis and Characterization of a Novel γ-Aminobutyric Acid Type A (GABAA) Receptor Ligand That Combines Outstanding Metabolic Stability, Pharmacokinetics, and Anxiolytic Efficacy” (J Med Chem, 2016)
